Source: PubChem BioAssay (several laboratories)
In the library only some 3.6% were active in any assay of this set; here they are far more common.
NS3 helicase inh: inhibitors of Hepatitis C virus NS3 helicase | inhibition, % at 10.9 µM | NS3 helicase DNA unwinding, Cy5 molecular beacon fluorescence | 290,000 compounds, 0.56% hits;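 active means inhibition above the mean of all tested compounds plus 3 SD, set per campaign, cut at about 35% in these data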;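 further: 0% = DMSO wells and 100% = thioflavine S control wells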
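Assay system – hepatitis C virus NS3 helicase domain fragment enzyme · Buffer or medium – MOPS pH 6.5, MgCl2, DTT, Tween20, BSA · Reagent – Cy5/quencher beacon DNA duplex and ATP to start · Compound – single 10.9 µM dose · Timing – 1 h at 25 °C · Technique – Cy5 beacon fluorescence read at start and 1 h · Measure – % inhibition of unwinding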
DNA FID counter: counter-screen for HCV NS3 helicase inhibitors: DNA intercalator displacement; DNA fluorescent intercalator displacement, fluorescence; inhibition, % at 7.9 µM; 290,000 compounds, 0.17% hits; in the data active means inhibition above about 37%;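 further: 0% = vehicle and 100% = reference compound; higher means more ethidium bromide displaced from hairpin DNA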
EBNA-1 inhibitor: blocks EBNA-1 binding to DNA; EBNA-1 DNA binding, fluorescence polarization; inhibition, % at 14.8 µM; 300,000 compounds, 0.34% hits; AID 1950; in the data active means inhibition above about 28%
FGF22 binding: FGF22 (human) thermal shift binding; 340,000 compounds, 1.5% hits; Q9HCT0; recombinant FGF22 thermal shift, SYPRO orange fluorescence; percent of sucrose octasulfate shift, DMSO zero; activity (Tm shift, normalised), % at 9.99 µM;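 active means mean Tm shift, scaled 0 neutral to 100 positive control, at about 1.3% or above, every replicate too, limit read from the data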
Target sequence (Q9HCT0 whole entry, looked up): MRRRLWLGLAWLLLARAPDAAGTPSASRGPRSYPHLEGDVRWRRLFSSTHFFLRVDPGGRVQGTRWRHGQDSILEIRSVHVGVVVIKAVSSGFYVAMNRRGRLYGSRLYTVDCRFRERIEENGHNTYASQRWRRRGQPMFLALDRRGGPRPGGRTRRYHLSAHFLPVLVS
ZTA counter: blocks Epstein-Barr virus ZTA, an EBNA-1 counter-screen; 320,000 compounds, 0.15% hits; AID 2234; ZTA-DNA binding, fluorescence polarization; inhibition, % at 11 µM; in the data active means inhibition above about 33%
Target sequence (P03206 whole entry, looked up): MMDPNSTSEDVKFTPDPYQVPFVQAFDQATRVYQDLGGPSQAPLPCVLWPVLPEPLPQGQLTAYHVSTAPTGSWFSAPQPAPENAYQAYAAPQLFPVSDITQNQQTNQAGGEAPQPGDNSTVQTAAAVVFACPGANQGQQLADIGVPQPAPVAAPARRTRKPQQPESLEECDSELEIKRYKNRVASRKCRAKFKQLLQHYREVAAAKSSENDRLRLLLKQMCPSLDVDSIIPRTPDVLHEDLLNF
GRIN3A LBD mod: modulates the human NR3A ligand-binding domain; 340,000 compounds, 2.5% hits; NR3A LBD differential scanning fluorimetry, Tm shift; 0% = protein alone, 100% = glycine-bound protein; Tm shift relative to glycine control, % at 25 µM; AID 1259313;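 active means melting temperature shift of at least 10% of the positive control shift, at one fixed dose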
* marks the source's active call; other numbers are inactive results.

O=C(Nc1nccs1)c1cc(-c2ccncc2)nc2ccccc12 was read as NS3 helicase inh 13, DNA FID counter 4, EBNA-1 inhibitor -10, FGF22 binding 0, ZTA counter 2 and GRIN3A LBD mod -2.
For CCOC(=O)C1=C(O)/C(=C/c2ccc(OCC(=O)O)c(OCC)c2)SC1=Nc1ccccc1 the results were NS3 helicase inh 2, DNA FID counter -26, EBNA-1 inhibitor -4, FGF22 binding 43*, ZTA counter 3 and GRIN3A LBD mod -1.
For COc1cccc(CN2CCC(C(=O)N3CCN(Cc4ccc5c(c4)OCO5)CC3)CC2)c1 the results were NS3 helicase inh -2, DNA FID counter 5, EBNA-1 inhibitor 10, FGF22 binding 0, ZTA counter 12 and GRIN3A LBD mod 13*.
For Cc1ccc(NC(=O)Cc2noc3ccccc23)cc1 the results were NS3 helicase inh 2, DNA FID counter 1, EBNA-1 inhibitor 20, ZTA counter 18 and GRIN3A LBD mod -1.
COc1ccc(C(=O)N/N=C(\C)c2ccc3c(c2)C2C=CCC2C(c2ccccc2)N3)cc1 (stereo unspecified) was read as NS3 helicase inh 14, DNA FID counter -8, EBNA-1 inhibitor 1, ZTA counter -4 and GRIN3A LBD mod -5.
`O=C(Nc1cc([N+](=O)[O-])c2[nH]c(=O)c3ccccc3c2c1)C(F)(F)F` gave FGF22 binding 0 and GRIN3A LBD mod 44*.
`N#Cc1cc(Oc2ccc3ccccc3c2)c(-n2nnc3ccccc32)cc1C#N` gave NS3 helicase inh 0, DNA FID counter 1, EBNA-1 inhibitor -20, ZTA counter -4 and GRIN3A LBD mod 13*.
`O=C(Cc1cccc2ccccc12)NC(NC(=S)Nc1ccccc1Cl)C(Cl)(Cl)Cl` (stereo unspecified) gave NS3 helicase inh 9, DNA FID counter -4, EBNA-1 inhibitor -2, ZTA counter -21 and GRIN3A LBD mod 19*.
CC(C)NC(=O)Nc1cccc2c1O[C@H](CN(C)C(=O)Nc1ccc(F)cc1)[C@H](C)CN([C@H](C)CO)C2=O was read as FGF22 binding 0.
Screening COc1ccc(-c2ncccc2OC(=O)C23CC4CC(CC(C4)C2)C3)cc1 returned NS3 helicase inh -30, DNA FID counter -20, EBNA-1 inhibitor -2, ZTA counter 13 and GRIN3A LBD mod 16*.
Screening CCOC(=O)c1ccc(NC(=O)Nc2ccc(OC)c(OC)c2)cc1 returned NS3 helicase inh 0, DNA FID counter -7, EBNA-1 inhibitor 3, ZTA counter 13 and GRIN3A LBD mod 16*.
`Cc1cccc(NC(=O)c2cc3c([nH]c4ccccc43)c(C)n2)c1C` gave NS3 helicase inh -1, DNA FID counter -1, EBNA-1 inhibitor 3, ZTA counter 0 and GRIN3A LBD mod 14*.
`COc1ccc(C(=O)N/N=C/c2ccc(SC)cc2)cc1` gave NS3 helicase inh -9, DNA FID counter -6, EBNA-1 inhibitor -6, FGF22 binding 0, ZTA counter -5 and GRIN3A LBD mod 10*.
`Cc1ccc(NC(=O)c2n[nH]c(=O)c3ccccc23)cc1S(=O)(=O)N1CCOCC1` gave FGF22 binding 43* and GRIN3A LBD mod 2.
Screening O=C(Nc1ccc(F)cc1)Nc1nnc(Cc2ccccc2)s1 returned NS3 helicase inh 4, DNA FID counter -6, EBNA-1 inhibitor 9, FGF22 binding 0, ZTA counter -2 and GRIN3A LBD mod -3.
CCN(CC)c1ccc(/C=N/NC(=O)c2ccccn2)cc1 was read as NS3 helicase inh -1, DNA FID counter -16, EBNA-1 inhibitor -2, FGF22 binding 0, ZTA counter -2 and GRIN3A LBD mod 0.
COc1ccc(OC)c(-c2cc(C(=O)NCc3ccc(Cl)cc3)no2)c1 was read as NS3 helicase inh 1, DNA FID counter -4, EBNA-1 inhibitor 30*, FGF22 binding 0, ZTA counter 21 and GRIN3A LBD mod -5.
For O=C(OCc1nc2ccccc2s1)c1ccccc1O the results were NS3 helicase inh 9, DNA FID counter -5, EBNA-1 inhibitor -2, FGF22 binding 0, ZTA counter 8 and GRIN3A LBD mod 1.
